Laboratory results taken from ChEMBL document CHEMBL3259770, “Structure-activity relationship studies of the tricyclic indoline resistance-modifying agent” (J Med Chem, 2014).
Values after ≈ are worked out from the molar mass of the structure shown.

Columns and labels:
Staphylococcus aureus [1] = test: Antibacterial activity against methicillin-resistant Staphylococcus aureus ATCC BAA-44 after overnight incubation by broth microdilution assay in presence of 4 ug/ml amoxicillin and 2 ug/ml clavulanic acid; format: functional
In short: (§1)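 Resensitization screen: compound from a 5 mg/mL DMSO stock, 2-fold serially diluted in MHB from 32 μg/mL final. Antibiotic was held at its CLSI-susceptible level: amoxicillin/clavulanic acid 4/2 μg/mL, cefazolin 8 μg/mL, meropenem 4 μg/mL. Final MRSA inoculum OD600 0.001, overnight at 37 °C with shaking. MRC was the concentration giving no visible overnight growth.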

Staphylococcus aureus [2] = test: Antibacterial activity against methicillin-resistant Staphylococcus aureus ATCC BAA-44 after overnight incubation by broth microdilution assay in presence of 8 ug/ml cefazolin; format: functional; in short: as §1
Staphylococcus aureus [3] = test: Antibacterial activity against methicillin-resistant Staphylococcus aureus ATCC 33592 after overnight incubation by broth microdilution assay in presence of 4 ug/ml meropenem; format: functional; in short: as §1
[4] = Cytotoxicity against human HeLa cells after 24 hrs by CellTiter-Glo assay; format: cell-based
In short: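 HeLa cells seeded at 20 000 cells/well in DMEM with 10% FCS and 1% penicillin/streptomycin, grown 16 h at 37 °C, 5% CO2. Medium renewed, then compound added in DMSO to final 0.5–32 μg/mL, triplicate series. After 24 h at 37 °C, plates equilibrated to room temperature and viability read by CellTiter-Glo luminescence.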

| SMILES | MRC (Staphylococcus aureus [1]) [µg/mL] | MRC (Staphylococcus aureus [2]) [µg/mL] | MRC (Staphylococcus aureus [3]) [µg/mL] | GI50 at 24 h [4] [µg/mL] |
| --- | --- | --- | --- | --- |
| C=C1CCC[C@@H]2Nc3ccc(Br)cc3[C@]12CCN(C)S(=O)(=O)c1ccc(Cl)cc1 | >32 | >32 | >32 |  |
| C=C1CCC[C@@H]2Nc3cccc(Br)c3[C@]12CCNS(=O)(=O)c1ccc(Cl)cc1 | 32 | 16 | 16 |  |
| C=C1CCC[C@@H]2Nc3ccc(C)cc3[C@]12CCNS(=O)(=O)c1ccc(Cl)cc1 | 16 | 16 | 32 |  |
| C=C1CCC[C@@H]2Nc3ccc(Br)cc3[C@]12CCNC(=O)CCCC | >32 | >32 | 32 |  |
| C=C1CCC[C@@H]2Nc3ccc(Br)cc3[C@]12CCNC(=O)C(F)(F)F | >32 | >32 | 32 |  |
| C=C1CCC[C@@H]2Nc3ccc(Br)cc3[C@]12CCNS(=O)(=O)c1ccccn1 | 32 | 32 | 32 |  |
| C=C1CCC[C@@H]2Nc3ccc(Br)cc3[C@]12CCNS(=O)(=O)c1ccc(Cl)cc1Cl | 8 | >32 | 4 |  |
| C=C1CCC[C@@H]2Nc3c(F)cc(Br)cc3[C@]12CCN | >32 | 32 | 16 | 16.2 (≈ 49.8 µM) |
| C=C1CCC[C@@H]2Nc3c(F)cc(Br)cc3[C@]12CCNS(=O)(=O)c1ccc(C(F)(F)F)cc1 | 4 | 4 | 4 | 8.7 (≈ 16.3 µM) |
| C=C1CCC[C@@H]2N(C)c3ccc(Br)cc3[C@]12CCNS(=O)(=O)c1ccc(Cl)cc1 | >32 | >32 | >32 |  |
| C=C1CCC[C@@H]2Nc3ccc(Br)cc3[C@]12CCNS(=O)(=O)c1ccc([N+](=O)[O-])cc1 | >32 | >32 | >32 |  |
| C=C1CCC[C@@H]2Nc3ccc(Cl)cc3[C@]12CCNS(=O)(=O)c1ccc(Cl)cc1 | 8 | 4 | 8 | 35 (≈ 80 µM) |
| C=C1CCC[C@@H]2Nc3ccc(Br)cc3[C@]12CCNS(=O)(=O)c1ccc(I)cc1 | 4 | 4 | 32 | 33 (≈ 57.6 µM) |
| C=C1CCC[C@@H]2Nc3ccc(Br)cc3[C@]12CCNS(=O)(=O)c1ccc(C)cc1 | >32 | >32 | >32 |  |
| C=C1CCC[C@@H]2Nc3c(F)cc(Br)cc3[C@]12CCNS(=O)(=O)c1ccc(NC(C)=O)cc1 | 32 | 32 | 16 | 32 (≈ 61.3 µM) |
| C=C1CCC[C@@H]2Nc3c(F)cc(Br)cc3[C@]12CCNS(=O)(=O)c1ccc(OC)cc1 | 8 | 4 | 8 | 49 (≈ 98.9 µM) |
| C=C1CCC[C@@H]2Nc3ccc(Br)cc3[C@]12CCNS(=O)(=O)c1ccc(NC(C)=O)cc1 | >32 | >32 | 32 |  |
| C=C1CCC[C@@H]2Nc3ccc(Br)cc3[C@]12CCNS(=O)(=O)c1ccc(Cl)c(Cl)c1 | 4 | 2 | 4 | 12.8 (≈ 24.8 µM) |
| C=C1CCC[C@@H]2N(C(=O)c3ccc(Cl)cc3)c3ccc(Br)cc3[C@]12CCNS(=O)(=O)c1ccc(Cl)cc1 | >32 | >32 | >32 |  |
| C=C1CCC[C@@H]2Nc3cc(Br)ccc3[C@]12CCNS(=O)(=O)c1ccc(Cl)cc1 | 16 | 16 | 16 |  |
| C=C1CCC[C@@H]2Nc3ccccc3[C@]12CCNS(=O)(=O)c1ccc(Cl)cc1 | 16 | 16 | 16 |  |
| C=C1CCC[C@@H]2Nc3ccc(Br)cc3[C@]12CCNS(=O)(=O)c1ccc(N)cc1 | 16 | 16 | 16 |  |
